# Bioassay records deposited in PubChem by several laboratories.
# HSF1 inh: HSF1 inhibitors in luciferase reporter cells, primary screen, cell-based, NIH3T3, luminescence; NIH3T3-HGL HSE-luciferase, MG132-induced, luminescence 8 h; hits give low values; activity change, negative = inhibition, % at 7.5 µM (by protocol); hit rate 0.77% among 300,000;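 active = more than half of replicate wells show activity change below -50%, luminescence cut by over half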;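 note: luciferase reports HSF-1 transcriptional activity via heat shock element; 0% = median of DMSO wells and -100% = zero luminescence signal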
# 697 NFkB inh: inhibitors of PMA/ionomycin-induced NF-kB reporter, 697 cells, primary screen, B-cell NF-kB inhibitor project, cell-based, luminescence, uHTS; 697 B-cell NF-kB luciferase reporter, 16 h; AID 435022, 2010; inhibition, % at 4 µM; hit rate 0.33% among 330,000; in the data active = inhibition above about 35%
# HSF-1 act: HSF-1 activators, primary screen, NIH3T3-HGL cells, MG132 stress, luminescence, single point. NIH3T3-HGL HSF-1 luciferase reporter, 8 h; 100% = twice DMSO control signal. activation, % at 9 µM. hit rate 1.7% among 300,000. AID 504408, 2011;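 active = mean replicate activation of at least 50% with a set share of replicates each reaching 50%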;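 note: 0% = median of the neutral control wells and 100% = twice that signal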
# GPR7 antagonist: GPR7 receptor antagonists, primary screen, cell-based, fluorescence, single concentration; hit rate 1.1% among 290,000; inhibition, % at 4.4 µM; Neuropeptides B/W receptor type 1 (Homo sapiens), P48145; AID 1861, 2009; GPR7-expressing cells, fluorescence antagonist assay; in the data active = inhibition above about 16%, passing the limit was not always enough;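 note: cells stimulated with the agonist NPW; 0% = agonist with vehicle and 100% = vehicle without agonist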
# Target sequence (P48145 whole entry, looked up): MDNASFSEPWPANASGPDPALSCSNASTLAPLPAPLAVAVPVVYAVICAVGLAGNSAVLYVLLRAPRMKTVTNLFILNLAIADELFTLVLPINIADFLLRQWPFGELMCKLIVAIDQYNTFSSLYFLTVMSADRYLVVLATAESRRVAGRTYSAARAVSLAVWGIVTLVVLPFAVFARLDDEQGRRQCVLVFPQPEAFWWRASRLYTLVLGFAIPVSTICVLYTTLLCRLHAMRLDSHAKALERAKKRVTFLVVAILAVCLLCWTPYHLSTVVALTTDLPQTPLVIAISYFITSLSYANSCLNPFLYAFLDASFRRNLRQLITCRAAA
# T cruzi repl: inhibitors of intracellular T. cruzi growth, primary screen, luminescence, NIH3T3 host cells | T. cruzi beta-gal in NIH3T3, 90 h | inhibition, % (test concentration not listed) | hit rate 1.4% among 300,000;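 active = mean inhibition across valid replicates above about 55%, limit read from the data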;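 note: signal also drops with host cell toxicity which is not excluded here; 0% = plate median of DMSO wells and 100% = zero luminescence signal; higher percent means less beta-gal luminescence so fewer parasites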
#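 System: mouse NIH/3T3 fibroblasts infected with β-gal-expressing T. cruzi Tulahuen C4 / Input: NIH/3T3 cells, 5,000 per well / Buffer or medium: Low-serum DMEM with 2% FBS / Probe or stimulus: 5000 reporter trypomastigotes per well / Schedule: ≥90 h infection period, 3 h prior cell attachment / Measured by: GalScreen luminescence, 60 min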
# Jurkat NFkB inh: inhibitors of induced NF-kB luciferase reporter, primary screen, TCR NF-kB activation inhibitor project, cell-based, luminescence, uHTS; hit rate 0.53% among 330,000; inhibition, % at 4 µM; AID 435003, 2010; Jurkat, PMA/ionomycin-induced NF-kB luciferase reporter; in the data active = inhibition above about 50%
# * = called active by the depositor; ? = inconclusive; / = no result given. An excerpt weighted towards active compounds, which were near 4.8% of everything screened.
SMILES,HSF1 inh,697 NFkB inh,HSF-1 act,GPR7 antagonist,T cruzi repl,Jurkat NFkB inh
CC(NC(=O)c1cccc(Cn2cc([N+](=O)[O-])cn2)c1)c1ccc(C(C)(C)C)cc1 (stereo not given),6,-1,15,3,55*,2
COCC(C)NC(=O)CCS(=O)(=O)c1nc(-c2ccc(OC)cc2)cc(C(F)(F)F)n1 (stereo not given),179,18,238*,-6,-23,6
CCOC(=O)COc1ccccc1/C=C\[N+](=O)[O-],-61*,/,-66,5,9,/
Oc1ccc(-c2csc(Nc3ncccn3)n2)c(O)c1,28,-82,50,-10,27,-68
CCOC(=O)C(=Cc1c[nH]c2ccc(S(=O)(=O)N(C)C)cc12)C(=O)OCC,103,-59,146*,-7,4,-12
COC(=O)c1cn(C(=O)/C=C/c2ccc(OC)c(OC)c2)c2ccccc12,42,-14,61*,6,-13,40
c1ccc(Nc2nc(N3CCCC3)nc(N3CCOCC3)n2)cc1,-2,17,-7,/,27,5
CCN(CC)C1=CC(=[N+]2CCCC2)CC(C)(C)C1,-4,-1,0,-14,64*,46
Cc1cc2nc(Sc3c([N+](=O)[O-])nc(C)n3Cc3ccccc3)[nH]c2cc1C,77,28,95*,1,-7,0
CCN(C(=O)C1CCCN(c2ncnc3c2nc2n3CCCCC2)C1)c1cccc(Cl)c1 (stereo not given),-5,-19,-5,-11,17,-4
Cc1ccc2cc(C(c3nnnn3C3CCCC3)N(Cc3cccnc3)Cc3ccco3)c(=O)[nH]c2c1 (stereo not given),3,18,-1,-10,-5,3
CCN1CCN(c2ccc(S(=O)(=O)N3CCOCC3)cc2NC(=O)CCC(C)C)CC1,-6,-24,-9,/,56*,-1
CCC(C)NC(=O)c1csc2c1CCCCC2 (stereo not given),19,10,67*,-1,-11,1
C[C@H](CO)N1C[C@H](C)[C@@H](CN(C)CC2CCCCC2)Oc2c(NS(=O)(=O)c3ccc(F)cc3)cccc2C1=O,/,11,/,/,/,-4
COc1cc(OC)c2nc(C)c3c(c2c1)N(c1ccc(O)cc1)CC3,2,/,9,-5,83*,/
CC(=O)c1ccc(NC(=O)c2ccc(C)c(Br)c2)cc1,32,-49,56*,-6,8,-123
Cc1nn(-c2cccc(Cl)c2)c2c1C(c1ccncc1)C(C#N)=C(N)O2 (stereo not given),67,25,82*,3,9,-1
COc1ccccc1C(=O)NC(=S)/C=C1/N(C)c2ccccc2C1(C)C,-14,-10,-5,-14,47,26
CCOc1ccc(-c2noc(CCC(=O)NC)n2)cc1OCC,7,5,33,-7,-4,20
CCC(=O)c1ccc(OCC(O)CNCCc2ccc(Cl)cc2)cc1 (stereo not given),3,6,-9,29,49,-10
N#Cc1ccc(NCC(=O)Nc2ccc3c(c2)OCCO3)cc1,-13,15,-14,1,12,-11
CCN(C[C@H]1N[C@@](Cc2ccccc2)(C(=O)OC)[C@H]2C(=O)N(Cc3ccccc3)C(=O)[C@@H]12)C(=O)C1CCCCC1,/,9,/,/,/,6
Cc1cc(C)c(N=Cc2c(O)c3ccccc3oc2=O)c(C)c1,9,-77,6,-10,1,10
CCCc1cc(=O)[nH]c(SCC(=O)N2CCCC2=O)n1,6,1,5,/,-14,6
Cc1c(NC(=O)CSc2nc3ccccc3c(=O)n2C(C)C)c(=O)n(-c2ccccc2)n1C,/,6,/,/,/,0
SMILES,HSF1 inh,697 NFkB inh,HSF-1 act,GPR7 antagonist,T cruzi repl,Jurkat NFkB inh
CC(C)Oc1ccccc1C1Nc2ccccc2C(=O)N1c1ccc2c(c1)OCCO2 (stereo not given),1,-156,7,1,10,-101
COc1cc(CN2CCNC(=O)C2CC(=O)NCCCC2CCCC2)cc(OC)c1 (stereo not given),2,7,-3,-7,3,9
Cc1ccc(NC(=O)C2CCN(c3cnccn3)CC2)cc1C,1,19,16,1,64*,-5
C=CCc1cccc(/C=N/NC(=O)c2ccccc2Br)c1O,6,3,3,1,61*,6
CC(C)c1ccccc1NC(=O)COC(=O)c1cc([N+](=O)[O-])ccc1N1CCOCC1,11,9,-1,/,-2,9
CNC(=O)NC(=O)CSc1ccc(S(=O)(=O)N2CCOCC2)cn1,/,10,/,/,/,-4
O=C(c1cc(COc2ccc(F)cc2Cl)on1)N(Cc1ccncc1)CC1CCCO1 (stereo not given),-8,1,5,1,70*,3
Cc1ccc2c(c1)S/C(=C/c1ccc[n+](C)c1)N2CCO,-6,-9,-5,-19,57*,18
CCc1cc(C(c2ccc(F)cc2)N2CCOCC2)c(NC(=O)c2ccccc2)s1 (stereo not given),35,-24,63*,-6,13,-18
COc1ccc(N2CCN(CCS(=O)(=O)c3cc(Cl)ccc3Cl)CC2)cc1,/,11,/,/,/,1
O=C(CCn1ccnc1)Nc1ccc2ccccc2c1,-1,25,-6,-3,75*,13
O=C(Nc1nc2ccccc2[nH]1)Nc1ccccc1F,22,-201,?,-7,2,-134
COc1ccc(-c2noc(-c3ccc(Cl)cc3)n2)cc1,3,-143,25,-1,-8,-139
COc1ccc(C#Cc2c(-c3ccsc3)oc3ccc(N4CCOCC4)cc23)cc1,-12,0,-10,/,11,-30
CCOC(=O)N1CCN(C(=O)c2ccc3c(c2)N(C)C(=O)/C(=C\c2ccc(OCC)c(OC)c2)S3)CC1,0,-64,10,-23,-4,12
O=C(/C=C/c1ccc(F)cc1)Nc1nc2ccccc2[nH]1,10,-114,55*,-10,6,-119
O=C1COc2ccc(S(=O)(=O)N3CCC(C(=O)NCc4ccc(F)cc4)CC3)cc2N1,-6,4,0,-13,-18,-3
N#CCCN(CCC#N)C(=S)NC1CC2C=CC1C2 (stereo not given),-1,11,-4,14,-16,-2
Cc1ccc(C(=O)Cn2nnc3ccccc32)cc1,26,-156,67*,-5,-18,-86
CCOc1c(CNc2nnnn2C)cccc1OC,-8,10,-4,-10,-16,-3
